Calls of active or inactive are those of the source. The rule behind the calls is not given here.

The nature of experiment [1]: Competitive inhibition of CcrA using cezafolin as substrate incubated for 30 mins prior to substrate addition by Lineweaver-burk plot analysis. Summed up:
(§1)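 Purified CcrA (Bacteroides fragilis) or L1 (S. maltophilia), over-expressed. Cefazolin substrate at several concentrations, inhibitor concentration varied from 0. Enzyme and inhibitor preincubated 30 min. Run in 50 mM Tris pH 7.0 at 25 °C with UV–Vis spectrophotometric read-out. Inhibition mode from Lineweaver–Burk plots; Ki determined.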

Experiment [2] in a line: Competitive inhibition of L1 using cezafolin as substrate incubated for 30 mins prior to substrate addition by Lineweaver-burk plot analysis. Summed up:
as §1

Experiment [3] has as its system Escherichia coli BL21(DE3). As to the kind of experiment: Inhibition of CcrA in Escherichia coli BL21(DE3) assessed as reduction in cefazolin MIC for after 24 hrs by macrobroth dilution assay. The arrangement: scale not given: the % may be the effect or the level left. Put shortly: (§2)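 Macrobroth twofold antibiotic dilutions in Mueller–Hinton medium, tubes with or without inhibitor. Strains were E. coli BL21(DE3) carrying pMSZ02-CcrA, pET-26b-ImiS or pET26b-L1, and K. pneumoniae ATCC 700603. Incubated 37 °C for 24 h; MIC read. Duplicate.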

For experiment [4], the system named is Escherichia coli BL21(DE3). As to the kind of experiment: Inhibition of Imis in Escherichia coli BL21(DE3) assessed as reduction in cefazolin MIC after 24 hrs by macrobroth dilution assay. The arrangement: scale not given: the % may be the effect or the level left. The note with it: in the assay text read “imipenem” for “cefazolin”. Put shortly:
as §2
In general terms: Broth dilution looks for growth in wells or tubes with falling amounts of substance.

Experiment [5] relates to Escherichia coli BL21(DE3). The experiment in a line: Inhibition of L1 in Escherichia coli BL21(DE3) assessed as reduction in cefazolin MIC after 24 hrs by macrobroth dilution assay. Put shortly:
as §2

The next experiment has as its system Klebsiella pneumoniae. As to the kind of experiment: Inhibition of metallo-beta-lactamase in Klebsiella pneumoniae ATCC 700603 assessed as reduction in cefazolin MIC after 24 hrs by macrobroth dilution assay. Put shortly: as §2
In experiment [6] the test system is Staphylococcus aureus. As to the kind of experiment: Inhibition of metallo-beta-lactamase in methicillin-resistant Staphylococcus aureus isolate 1 assessed as reduction in cefazolin MIC after 24 hrs by macrobroth dilution assay. Summed up: (§3)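 Macrobroth twofold dilution in Mueller–Hinton (MH) medium. Each tube held inhibitor stock plus antibiotic from a 1280 µg/ml stock, serially twofold diluted. Final inoculum was 5 × 10⁵ CFU/ml. MIC was read after 24 h at 37 °C, with inhibitor present or absent, in duplicate.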

Experiment [7] deals with Staphylococcus aureus. As to the kind of experiment: Inhibition of metallo-beta-lactamase in methicillin-resistant Staphylococcus aureus isolate 1 assessed as reduction in vancomycin MIC after 24 hrs by macrobroth dilution assay. Put shortly:
as §3

The test system of experiment [8] is Staphylococcus aureus. As to the kind of experiment: Inhibition of metallo-beta-lactamase in methicillin-resistant Staphylococcus aureus isolate 2 assessed as reduction in cefazolin MIC after 24 hrs by macrobroth dilution assay. Put shortly:
as §3

The subject of experiment [9] is Staphylococcus aureus. As to the kind of experiment: Inhibition of metallo-beta-lactamase in methicillin-resistant Staphylococcus aureus isolate 2 assessed as reduction in vancomycin MIC after 24 hrs by macrobroth dilution assay. Put shortly: as §3
Experiment [10] in a line: Inhibition of ImiS using imipenem as substrate up to 50 uM incubated for 30 mins prior to substrate addition.
Experiment [11] can be described thus: Noncompetitive inhibition of CcrA using cezafolin as substrate incubated for 30 mins prior to substrate addition by Lineweaver-burk plot analysis. Summed up:
as §1

The nature of experiment [12]: Inhibition of L1 using cezafolin as substrate up to 50 uM incubated for 30 mins prior to substrate addition.
The nature of experiment [13]: Noncompetitive inhibition of ImiS using imipenem as substrate incubated for 30 mins prior to substrate addition by Lineweaver-burk plot analysis.
Experiment [14] is described as follows: Competitive inhibition of ImiS using imipenem as substrate incubated for 30 mins prior to substrate addition by Lineweaver-burk plot analysis.
The nature of experiment [15]: Inhibition of CcrA using cezafolin as substrate up to 50 uM incubated for 30 mins prior to substrate addition.

Take `O=C(O)C1COC(C(=O)O)N1` (configuration not stated): the values for the inhibitory constant (Ki) in experiment [1] and in experiment [2] were 1100 nM and 1900 nM, respectively. Further, the result (in experiment [3]; in experiment [5]; with Klebsiella pneumoniae) was Active. Besides, the result (in [4]; in the experiment with Staphylococcus aureus [6]; with Staphylococcus aureus [7]; in the experiment on Staphylococcus aureus [8]; with Staphylococcus aureus [9]) was inactive. For the same compound, the inhibition entry in experiment [10] was “inactive”.
For the compound `Sc1nnc(-c2ccccn2)s1`, the figures for the inhibitory constant (Ki) in experiment [11] and in experiment [13] were 5400 nM and 3500 nM, respectively. Further, the inhibition entry in experiment [12] was “inactive”. Moreover, the Activity in [3] and in experiment [4] was 50% throughout. The result (in experiment [5]; with Klebsiella pneumoniae; with Staphylococcus aureus [6]; in the experiment with Staphylococcus aureus [7]; in the experiment on Staphylococcus aureus [8]; in the experiment with Staphylococcus aureus [9]) was inactive.
As to `O=C(O)C1CSC(C(=O)O)N1` (configuration not stated) [TIDIACIC], the results for the inhibition constant (Ki) in experiment [1], in experiment [2] and in [14] were 640 nM, 1800 nM and 7100 nM, respectively. The result (in experiment [3]; in experiment [4]; in experiment [5]; in the experiment on Klebsiella pneumoniae) was Active. Also, the outcome in the experiment with Staphylococcus aureus [6], in the experiment on Staphylococcus aureus [7], in the experiment on Staphylococcus aureus [8] and with Staphylococcus aureus [9] was inactive.
With `Sc1nnc(-c2ccncc2)[nH]1`, the inhibition entry in [15], in experiment [12] and in experiment [10] was “inactive” in each case. Moreover, the result (in experiment [3]; in experiment [4]; in experiment [5]; in the experiment on Klebsiella pneumoniae; in the experiment on Staphylococcus aureus [6]; in the experiment with Staphylococcus aureus [7]) was inactive. The outcome with Staphylococcus aureus [8] and with Staphylococcus aureus [9] was inactive.
`Sc1nnc(-c2ccccn2)[nH]1`: the inhibition result in [15], in experiment [12] and in [10] was “inactive” throughout. Besides, the outcome (in experiment [3]; in experiment [4]; in experiment [5]; with Klebsiella pneumoniae; in the experiment with Staphylococcus aureus [6]; with Staphylococcus aureus [7]) was inactive. In addition, the outcome in the experiment on Staphylococcus aureus [8] and in the experiment on Staphylococcus aureus [9] was inactive.
For the compound `S=c1[nH]nc(-c2ccncc2)s1`, the Ki (usually a measure of affinity in units of concentration, obtained from inhibition or displacement) amounted to 5900 nM in experiment [11] and 6800 nM in [13]. The inhibition result in [12] is “inactive”. Further, the Activity in experiment [3] and in experiment [4] was 50% in each case. Also, the outcome (in experiment [5]; in the experiment with Klebsiella pneumoniae; in the experiment on Staphylococcus aureus [6]; in the experiment on Staphylococcus aureus [7]; in the experiment with Staphylococcus aureus [8]; with Staphylococcus aureus [9]) was inactive.
For `O=C(O)C1CCC(C(=O)O)N1` (configuration not stated), the Ki in experiment [1] is 730 nM; in [2], 690 nM. Also, the result (in experiment [3]; in [5]; with Klebsiella pneumoniae) was Active. Further, the result (in experiment [4]; in the experiment with Staphylococcus aureus [6]; in the experiment with Staphylococcus aureus [7]; in the experiment on Staphylococcus aureus [8]; in the experiment on Staphylococcus aureus [9]) was inactive. In addition, the inhibition result in [10] is “inactive”.
